Experimental data as given in ChEMBL document CHEMBL1122326, “Nonsteroidal antiinflammatory agents. 2. [(Heteroarylamino)phenyl]alkanoic acids” (J Med Chem, 1983).

Key:
[1] = tested on: Mus musculus; experiment: ED50 value was evaluated for analgesic activity by phenylquinone -induced writhing test in mice on peroral administration; type: functional; conditions: po
Method in brief: (§1)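 Female ddN mice, 5 to 15 per dose, given drug orally in 0.5% aqueous tragacanth. Writhing was induced by ip phenylquinone (0.03%), and writhes were counted over 15 min.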

[2] = tested on: Rattus norvegicus; experiment: ED50 value was evaluated for antiinflammatory activity by carrageenan-induced rat paw edema method (CPE) on peroral administration; type: functional; conditions: po
Method in brief: (§2)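 Male Wistar rats, 5 to 10 per dose, 4 to 5 doses per drug, given orally in 0.5% aqueous tragacanth. Edema was induced by subcutaneous carrageenin into the left hind paw. A rat counted as positive at ≥25% inhibition versus vehicle at 3 h. ED50 with 95% confidence limits was calculated by Litchfield-Wilcoxon, after a screen at 80 mg/kg.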

[3] = tested on: Mus musculus; experiment: ED50 value was evaluated for analgesic activity by phenylquinone -induced writhing test in mice on peroral administration; value may range from 35.3 to 283; type: functional; conditions: po; method in brief: as §1
[4] = tested on: Rattus norvegicus; experiment: Evaluated for the UD50 value by gastric ulcer assay in rats on peroral administration of dose; value may range from 368-807; type: functional, Stomach
Method in brief: (§3)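 Male Wistar rats fasted for 24 h were given a single oral dose in 0.5% aqueous tragacanth and killed 6 h later. Stomachs were inspected macroscopically. UD50 is the dose producing ulcers in 50% of rats, taken from each compound's regression line.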

[5] = Ratio between UD50 and ED50 in carrageenan paw edema was determined; type: functional
Method in brief: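 Gastric UD50 (fasted male Wistar rats, single oral dose, stomach scored macroscopically at 6 h) was divided by oral CPE ED50 (male Wistar rats, paw carrageenin, ≥25% inhibition at 3 h, Litchfield-Wilcoxon).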

[6] = Evaluated for the acute lethal toxicity in mice on peroral administration of dose; value may range from 430 to 1236; type: organism-based; conditions: mouse, in vivo, po
Method in brief: (§4)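 Single oral dose, in 0.5% aqueous tragacanth, given to male Std:ddY mice. LD50 was derived from mortality over 7 days.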

[7] = tested on: Rattus norvegicus; experiment: ED50 value was evaluated for antiinflammatory activity by carrageenan-induced rat paw edema method (CPE) on peroral administration; value may range from 12.71 to 51.24; type: functional; conditions: po; method in brief: as §2
[8] = tested on: Mus musculus; experiment: ED50 value was evaluated for analgesic activity by phenylquinone -induced writhing test in ddN strain mice on peroral administration; value ranges from 32.7-76.20; type: functional; conditions: po
[9] = tested on: Rattus norvegicus; experiment: Evaluated for the UD50 value by gastric ulcer assay in rats on peroral administration of dose; value ranges from 82.3-182; type: functional, Stomach; method in brief: as §3
[10] = tested on: Rattus norvegicus; experiment: ED50 value was evaluated for antiinflammatory activity by carrageenan-induced rat paw edema method (CPE) on peroral administration; value may range from 39.61 to 80.81; type: functional; conditions: po; method in brief: as §2
[11] = tested on: Rattus norvegicus; experiment: ED50 value was evaluated for antiinflammatory activity by carrageenan-induced rat paw edema method (CPE) on peroral administration; value may range from 50.5 to 120.0; type: functional; conditions: po; method in brief: as §2
[12] = tested on: Mus musculus; experiment: ED50 value was evaluated for analgesic activity by phenylquinone-induced writhing test in mice on peroral administration; type: functional; conditions: po; method in brief: as §1
[13] = Evaluated for the acute lethal toxicity in mice on peroral administration of dose; value may range from 1539 to 2362; type: organism-based; conditions: mouse, in vivo, po; method in brief: as §4
[14] = tested on: Rattus norvegicus; experiment: Evaluated for the UD50 value by gastric ulcer assay in rats on peroral administration of dose; type: functional, Stomach; method in brief: as §3
[15] = tested on: Rattus norvegicus; experiment: ED50 value was evaluated for antiinflammatory activity by carrageenan-induced rat paw edema method (CPE) on peroral administration; value may range from 3.87 to 25.90; type: functional; conditions: po; method in brief: as §2
[16] = tested on: Rattus norvegicus; experiment: ED50 value was evaluated for antiinflammatory activity by carrageenan-induced rat paw edema method (CPE) on peroral administration; value may range from 7.05 to 37.13; type: functional; conditions: po; method in brief: as §2
[17] = tested on: Mus musculus; experiment: ED50 value was evaluated for analgesic activity by phenylquinone -induced writhing test in mice on peroral administration; value may range from 20.6 to 66.0; type: functional; conditions: po; method in brief: as §1

| SMILES | ED50 [1] | ED50 [2] | also measured |
| --- | --- | --- | --- |
| O=C(O)Cc1ccc(Nc2ccc3ccccc3n2)cc1 | ≥ 100 mg/kg | > 80 mg/kg | – |
| CC(C(=O)O)c1ccc(Nc2ccc(Br)cn2)cc1 (stereo not drawn) | – | ≥ 80 mg/kg | ED50 [3]: 100 mg/kg |
| CC(C(=O)O)c1ccc(Nc2ccccn2)c(Cl)c1 (stereo not drawn) | – | – | UD50 [4]: 545 mg/kg; Ratio [5]: 41.6; LD50 [6]: 729 mg/kg |
| CC(C(=O)O)c1ccc(Nc2ccccc2)cc1 (stereo not drawn) | > 100 mg/kg | – | ED50 [7]: 25.5 mg/kg |
| O=C(O)Cc1ccc(Nc2ccncc2)cc1 | – | > 80 mg/kg | – |
| CC(C(=O)O)c1ccc(Nc2ccc3ccccc3n2)cc1 (stereo not drawn) | ≥ 100 mg/kg | > 80 mg/kg | – |
| Cc1ccnc(Nc2ccc(C(C)C(=O)O)cc2)c1 (stereo not drawn) | > 100 mg/kg | > 80 mg/kg | – |
| Cc1ccc(Nc2ccc(C(C)C(=O)O)cc2)nc1 (stereo not drawn) | ≥ 100 mg/kg | ≥ 80 mg/kg | – |
| CC(C)Cc1ccc(C(C)C(=O)O)cc1 (stereo not drawn) [IBUPROFEN] | – | – | ED50 [8]: 50 mg/kg; UD50 [9]: 124.6 mg/kg |
| O=C(O)Cc1cccc(Nc2ccccn2)c1 | ≥ 100 mg/kg | > 80 mg/kg | – |
| Cc1cccc(Nc2ccc(C(C)C(=O)O)cc2)n1 (stereo not drawn) | > 100 mg/kg | > 80 mg/kg | – |
| CC(C(=O)O)c1ccc(Nc2ccc(Cl)cn2)cc1 (stereo not drawn) | ≥ 100 mg/kg | ≥ 80 mg/kg | – |
| CC(C(=O)O)c1ccc(Nc2ccc([N+](=O)[O-])cn2)cc1 (stereo not drawn) | ≥ 100 mg/kg | – | ED50 [10]: 56.6 mg/kg |
| Cc1cc(Nc2ccc(C(C)C(=O)O)cc2)ncn1 (stereo not drawn) | ≥ 100 mg/kg | > 80 mg/kg | – |
| Cc1cc(Nc2ccc(CC(=O)O)cc2)ncn1 | > 100 mg/kg | > 80 mg/kg | – |
| CC(C(=O)O)c1cccc(Nc2ccccn2)c1 (stereo not drawn) | > 100 mg/kg | – | ED50 [11]: 77.9 mg/kg |
| CSc1nccc(Nc2ccc(CC(=O)O)cc2)n1 | – | > 80 mg/kg | ED50 [12]: > 100 mg/kg |
| Cc1cccnc1Nc1ccc(C(C)C(=O)O)cc1 (stereo not drawn) | ≥ 100 mg/kg | ≥ 80 mg/kg | – |
| CC(C(=O)O)c1ccc(Nc2ccccn2)cc1 (stereo not drawn) | – | – | LD50 [13]: 1910 mg/kg; UD50 [14]: >640 mg/kg; Ratio [5]: > 64; ED50 [15]: 10 mg/kg |
| O=C(O)Cc1ccc(Nc2ccccn2)cc1 | > 100 mg/kg | – | ED50 [16]: 15.8 mg/kg |
| Cc1cc(C(C)C(=O)O)ccc1Nc1ccccn1 (stereo not drawn) | – | 16.8 mg/kg | ED50 [17]: 36.9 mg/kg |
| CC(C(=O)O)c1ccc(Nc2ccccn2)cc1Cl (stereo not drawn) | ≥ 100 mg/kg | ≥ 80 mg/kg | – |
| CC(C(=O)O)c1ccc(Nc2ccncc2)cc1 (stereo not drawn) | ≥ 100 mg/kg | > 80 mg/kg | – |
